# Data taken from ChEMBL document CHEMBL4393721 (Eur J Med Chem, 2019).
# Activity calls are given as the source filed them. The rule behind the calls is not given here.
# Legend:
# HepG2 [1] = experiment: Antiinflammatory activity in human HepG2 cells assessed as inhibition of TNFalpha-induced IkappaBalpha degradation at 2 uM pretreated for 1 hr followed by TNFalpha addition and measured after 30 mins by Western blot analysis; format: functional, cell-based
# How it was run: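 HepG2 cells grown in DMEM with 10% FBS were exposed to compound for 1 hr and to TNFα (20 ng/mL) for 30 min. Lysates were run on 10% SDS-PAGE and immunoblotted for IκBα with ECL detection. Band grey values were quantified by densitometry. Data are mean ± SEM of three independent experiments.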
# [2] = molecular target: T1, Nuclear receptor subfamily 4immunitygroup A member 1 (Homo sapiens, UniProt P22736); experiment: Binding affinity to recombinant human N-terminal His-tagged Nur77 LBD (367 to 598 residues) expressed in Escherichia coli BL21(DE3) incubated for 30 secs by fluorescence quenching assay
# T1 sequence (P22736 whole entry, the tested form may be a part): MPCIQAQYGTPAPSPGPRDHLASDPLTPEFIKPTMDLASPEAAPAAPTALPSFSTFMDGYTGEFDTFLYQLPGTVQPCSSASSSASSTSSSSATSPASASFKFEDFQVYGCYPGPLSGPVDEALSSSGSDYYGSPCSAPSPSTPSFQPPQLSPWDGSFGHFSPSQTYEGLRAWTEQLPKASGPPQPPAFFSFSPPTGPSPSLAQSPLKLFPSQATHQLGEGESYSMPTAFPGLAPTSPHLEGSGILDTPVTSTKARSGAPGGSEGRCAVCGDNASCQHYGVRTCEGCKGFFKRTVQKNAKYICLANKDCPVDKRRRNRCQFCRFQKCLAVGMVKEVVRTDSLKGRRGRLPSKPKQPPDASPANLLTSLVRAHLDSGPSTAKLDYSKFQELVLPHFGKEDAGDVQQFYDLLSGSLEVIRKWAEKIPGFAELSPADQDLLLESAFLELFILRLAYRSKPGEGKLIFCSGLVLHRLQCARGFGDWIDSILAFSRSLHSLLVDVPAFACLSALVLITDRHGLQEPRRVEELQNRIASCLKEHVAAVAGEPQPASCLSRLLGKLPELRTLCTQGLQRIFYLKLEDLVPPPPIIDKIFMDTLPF
# [3] = Induction of apoptosis in TNFalpha-treated human HepG2 cells assessed as normal cells at 2 uM incubated for 10 hrs by FITC Annexin V and propidium iodide staining based flow cytometric analysis (reference value: 88.37%); format: cell-based; conditions: read-out: Activity
# How it was run: (§1)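 HepG2 cells grown in DMEM with 10% FBS were treated for 10 hr with compound (2 μM) plus TNFα (20 ng/mL). Cells were collected in binding buffer, stained with FITC-Annexin V and propidium iodide at room temperature, and analysed by flow cytometry. Quadrants as labelled: UL necrotic, UR viable apoptotic, LR non-viable apoptotic, LL normal.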
# HepG2 [4] = experiment: Induction of apoptosis in TNFalpha-treated human HepG2 cells assessed as PARP cleavage at 2 uM incubated for 10 hrs by Western blot analysis; format: cell-based; conditions: hepg2, 10 h
# [5] = molecular target: T1, Nuclear receptor subfamily 4immunitygroup A member 1; experiment: Binding affinity to Myc-Nur77 (unknown origin) expressed in human HepG2 cells co-transfected with Flag tagged TRAF2 assessed as effect on protein interaction with TRAF2 at 2 uM incubated for 1 hr in presence of TNFalpha by co-immunoprecipitation assay; format: cell-based
# How it was run: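 HepG2 cells were transfected with Myc-Nur77 and Flag-TRAF2, then treated for 1 hr with compound (2 μM) plus TNFα (20 ng/mL). Lysis buffer was 10 mM Tris pH 7.4, 150 mM NaCl, 1% Triton X-100, 5 mM EDTA and protease inhibitors. Lysate was incubated with 1 μg antibody for 2 hr at 4 °C, pulled down with protein A/G sepharose, washed, and read by Western blot.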
# HepG2 [6] = experiment: Induction of apoptosis in TNFalpha-treated human HepG2 cells assessed as non-viable apoptotic cells at 2 uM incubated for 10 hrs by FITC Annexin V and propidium iodide staining based flow cytometric analysis (reference value: 6.65%); format: cell-based; conditions: hepg2, 10 h; how it was run: as §1
# HepG2 [7] = experiment: Induction of apoptosis in TNFalpha-treated human HepG2 cells assessed as necrotic cells at 2 uM incubated for 10 hrs by FITC Annexin V and propidium iodide staining based flow cytometric analysis (reference value: 1.29%); format: cell-based; conditions: hepg2, 10 h; how it was run: as §1
# HepG2 [8] = experiment: Induction of apoptosis in TNFalpha-treated human HepG2 cells assessed as viable apoptotic cells at 2 uM incubated for 10 hrs by FITC Annexin V and propidium iodide staining based flow cytometric analysis (reference value: 3.69%); format: cell-based; conditions: hepg2, 10 h; how it was run: as §1
# [9] = molecular target: T1, Nuclear receptor subfamily 4immunitygroup A member 1; experiment: Binding affinity to GFP-Nur77 (unknown origin) expressed in human HepG2 cells cotransfected with mCherry-p62/SQSTM1 assessed as co-localization with p62/SQSTM1 in cytoplasm in presence of TNFalpha by DAPI staining based confocal microscopic analysis; format: cell-based
# How it was run: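 HepG2 cells were transfected with GFP-Nur77 and mCherry-p62/SQSTM1, then treated with TNFα plus compound. Cells were fixed in paraformaldehyde, with nuclei counterstained by DAPI (1:10000). Nur77–p62 colocalization was imaged by fluorescence or LSM-510 confocal microscopy.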
# [10] = Toxicity in zebrafish embryo AB assessed as induction of malformation at 0.5 to 1.25 uM incubated for 24 to 72 hrs; set-up: species or system Danio rerio; conditions: in vivo
# How it was run: (§2)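 Wild-type AB zebrafish embryos (20 per condition), collected within 0.5 h of spawning, were exposed from 2 hpf to 0.5, 1 or 1.25 µM compound in fish water, with 0.1% DMSO as control. Embryos were observed and imaged every 24 h. Mortality was scored at 24 and 72 hpf and malformation rate at 72 hpf.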
# [11] = Toxicity in zebrafish embryo AB assessed as mortality at 0.5 uM incubated for 72 hrs relative to control; set-up: species or system Danio rerio; conditions: in vivo, read-out: Activity; how it was run: as §2
# [12] = Toxicity in zebrafish embryo AB assessed as mortality at 0.125 uM incubated for 24 hrs relative to control; set-up: species or system Danio rerio; conditions: in vivo, read-out: Activity
# [13] = Toxicity in zebrafish embryo AB assessed as mortality at 0.5 uM incubated for 24 hrs; set-up: species or system Danio rerio; conditions: in vivo; how it was run: as §2
# [14] = Toxicity in zebrafish embryo AB assessed as mortality at 0.5 uM incubated for 72 hrs; set-up: species or system Danio rerio; conditions: in vivo; how it was run: as §2
# [15] = Toxicity in zebrafish embryo AB assessed as mortality at 0.125 uM incubated for 24 hrs; set-up: species or system Danio rerio; conditions: in vivo
Structure (SMILES),inhibition (HepG2 [1]),Kd [2],Kd ([2]; read-out: Kd) [nM],other results
Cc1c(O)c(O)cc2c1[C@H](C)C=C1[C@@]2(C)CC[C@@]2(C)[C@@H]3C[C@](C)(C(=O)O)CC[C@]3(C)CC[C@]12C,inactive,Not Active,,
CC1=C(O)C(=O)C=C2C1=CC=C1[C@@]2(C)CC[C@@]2(C)[C@@H]3C[C@](C)(C(=O)F)CC[C@]3(C)CC[C@]12C,Active,,720,
CC(=O)C[C@@H]1C=C2[C@@](C)(CC[C@@]3(C)[C@@H]4C[C@](C)(C(=O)O)CC[C@]4(C)CC[C@]23C)c2cc(O)c(O)c(C)c21,inactive,,3800,
COc1cc2c(c(C)c1O)CC=C1[C@@]2(C)CC[C@@]2(C)[C@@H]3C[C@](C)(C(=O)O)CC[C@]3(C)CC[C@]12C,inactive,Not Active,,
CNC(=O)[C@]1(C)CC[C@]2(C)CC[C@]3(C)C4=CC=C5C(=CC(=O)C(O)=C5C)[C@]4(C)CC[C@@]3(C)[C@@H]2C1,Active,,800,
CCOC1=C(C)C2=CC=C3[C@@](C)(CC[C@@]4(C)[C@@H]5C[C@](C)(C(=O)OC)CC[C@]5(C)CC[C@]34C)C2=CC1=O,inactive,,4130,
CC1=C(O)C(=O)C=C2C1=CC=C1[C@@]2(C)CC[C@@]2(C)[C@@H]3C[C@](C)(C(=O)OC(C)C)CC[C@]3(C)CC[C@]12C,Active,,520,
Cc1c(O)c(O)cc2c1[C@H](CN)C=C1[C@@]2(C)CC[C@@]2(C)[C@@H]3C[C@](C)(C(=O)O)CC[C@]3(C)CC[C@]12C,inactive,Not Active,,
COC(=O)[C@]1(C)CC[C@]2(C)CC[C@]3(C)C4=CC=C5C(=CC(=O)C(OC)=C5C)[C@]4(C)CC[C@@]3(C)[C@@H]2C1,inactive,,2940,
CCCNC(=O)[C@]1(C)CC[C@]2(C)CC[C@]3(C)C4=CC=C5C(=CC(=O)C(O)=C5C)[C@]4(C)CC[C@@]3(C)[C@@H]2C1,Active,,270,
Cc1c(O)c(O)cc2c1[C@H](c1cc[nH]c1)C=C1[C@@]2(C)CC[C@@]2(C)[C@@H]3C[C@](C)(C(=O)O)CC[C@]3(C)CC[C@]12C,inactive,Not Active,,
COC(=O)[C@]1(C)CC[C@]2(C)CC[C@]3(C)C4=CCc5c(cc(OC)c(O)c5C)[C@]4(C)CC[C@@]3(C)[C@@H]2C1,inactive,Not Active,,
CCNC(=O)[C@]1(C)CC[C@]2(C)CC[C@]3(C)C4=CC=C5C(=CC(=O)C(O)=C5C)[C@]4(C)CC[C@@]3(C)[C@@H]2C1,Active,,830,"viability at 10 h, 2 µM [3]: 53.7%; Activity (HepG2 [4]): Toxic; Activity [5]: Active; Activity (HepG2 [6]): 24%; Activity (HepG2 [7]): 3.92%; Activity (HepG2 [8]): 18.35%; Activity [9]: Active"
COC(=O)[C@]1(C)CC[C@]2(C)CC[C@]3(C)C4=CCc5c(cc(O)c(OC)c5C)[C@]4(C)CC[C@@]3(C)[C@@H]2C1,,Not Active,,
COP(=O)(OC)[C@@H]1C=C2[C@@](C)(CC[C@@]3(C)[C@@H]4C[C@](C)(C(=O)O)CC[C@]4(C)CC[C@]23C)c2cc(O)c(O)c(C)c21,inactive,Not Active,,
COC(=O)[C@]1(C)CC[C@]2(C)CC[C@]3(C)C4=CC=C5C(=CC(=O)C(O)=C5C)[C@]4(C)CC[C@@]3(C)[C@@H]2C1 [PRISTIMERIN],Active,,960,
COC(=O)[C@]1(C)CC[C@]2(C)CC[C@]3(C)C4=CCc5c(cc(OC)c(OC)c5C)[C@]4(C)CC[C@@]3(C)[C@@H]2C1,inactive,Not Active,,
CCOC(=O)[C@]1(C)CC[C@]2(C)CC[C@]3(C)C4=CC=C5C(=CC(=O)C(O)=C5C)[C@]4(C)CC[C@@]3(C)[C@@H]2C1,Active,,220,
CC1=C(O)C(=O)C=C2C1=CC=C1[C@@]2(C)CC[C@@]2(C)[C@@H]3C[C@](C)(C(=O)O)CC[C@]3(C)CC[C@]12C [CELASTROL],Active,,,"viability at 10 h, 2 µM [3]: 62.9%; Activity [10]: Toxic; mortality at 72 h, 0.5 µM [11]: 100%; mortality at 24 h, 0.125 µM [12]: 90%; Activity (HepG2 [4]): Toxic; Activity [5]: Active; Activity (HepG2 [6]): 24.98%; Activity (HepG2 [7]): 1.75%; Activity (HepG2 [8]): 10.34%; Activity [13]: Toxic; Activity [9]: Active"
Cc1c(O)c(O)cc2c1CC=C1[C@@]2(C)CC[C@@]2(C)[C@@H]3C[C@](C)(C(=O)O)CC[C@]3(C)CC[C@]12C [DIHYDROCELASTROL],Active,,870,"viability at 10 h, 2 µM [3]: 85%; Activity [14]: Toxic; Activity [10]: Toxic; Activity [15]: Toxic; Activity (HepG2 [4]): Non-Toxic; Activity [5]: Active; Activity (HepG2 [6]): 11.09%; Activity (HepG2 [7]): 0.79%; Activity (HepG2 [8]): 3.12%; Activity [13]: Toxic; Activity [9]: Active"
COc1cc2c(c(C)c1OC)CC=C1[C@@]2(C)CC[C@@]2(C)[C@@H]3C[C@](C)(C(=O)O)CC[C@]3(C)CC[C@]12C,inactive,Not Active,,
Cc1c(O)c(O)cc2c1[C@H](C[N+](=O)[O-])C=C1[C@@]2(C)CC[C@@]2(C)[C@@H]3C[C@](C)(C(=O)O)CC[C@]3(C)CC[C@]12C,inactive,,5560,
COC(=O)[C@]1(C)CC[C@]2(C)CC[C@]3(C)C4=CC=C5C(=CC(=O)C(OCC(F)F)=C5C)[C@]4(C)CC[C@@]3(C)[C@@H]2C1,inactive,,3300,
COc1c(O)cc2c(c1C)CC=C1[C@@]2(C)CC[C@@]2(C)[C@@H]3C[C@](C)(C(=O)O)CC[C@]3(C)CC[C@]12C,inactive,Not Active,,
Cc1c(O)c(O)cc2c1C(=O)C=C1[C@@]2(C)CC[C@@]2(C)[C@@H]3C[C@](C)(C(=O)O)CC[C@]3(C)CC[C@]12C,inactive,,2690,
